Only some compounds are listed: those with a hit (about 4.3% of all), similar ones and a draw of the others.
sdo1 growth – compounds rescuing growth of sdo1-depleted yeast, bone marrow failure model; S. cerevisiae sdo1-depleted JHY4D growth rescue, OD600 30 h; stronger effect = higher value; pdr5 snq2 efflux-pump mutant strain; z-score at 10 µM; actives 0.21% (n = 140,000); AID 817;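 active = z-score above 3 at both the 24 hr and the 30 hr optical density reads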;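 note: z-score against mean and SD of all compound wells on the same plate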
NF-kB neuron act – NF-kB expression increase, human neuronal cells; actives 1.6% (n = 190,000); NF-kB reporter expression; stronger effect = higher value; fold change at 12.5 µM; in the data active = fold change above about 3.3
FLuc act counter – affects firefly luciferase, flagging false hits in luciferase stimulation screens | AID 1027 | ATPlite luciferase biochemical, luminescence, 10 min; 0 = ATP-free wells, 1 = DMSO control | 200,000 tested, under 10 active | activation factor at 10 µM;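 active = luciferase activation factor, scaled between plate controls, of at least 2 with compound at 10 µM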
Target sequence (P08659 whole entry, looked up): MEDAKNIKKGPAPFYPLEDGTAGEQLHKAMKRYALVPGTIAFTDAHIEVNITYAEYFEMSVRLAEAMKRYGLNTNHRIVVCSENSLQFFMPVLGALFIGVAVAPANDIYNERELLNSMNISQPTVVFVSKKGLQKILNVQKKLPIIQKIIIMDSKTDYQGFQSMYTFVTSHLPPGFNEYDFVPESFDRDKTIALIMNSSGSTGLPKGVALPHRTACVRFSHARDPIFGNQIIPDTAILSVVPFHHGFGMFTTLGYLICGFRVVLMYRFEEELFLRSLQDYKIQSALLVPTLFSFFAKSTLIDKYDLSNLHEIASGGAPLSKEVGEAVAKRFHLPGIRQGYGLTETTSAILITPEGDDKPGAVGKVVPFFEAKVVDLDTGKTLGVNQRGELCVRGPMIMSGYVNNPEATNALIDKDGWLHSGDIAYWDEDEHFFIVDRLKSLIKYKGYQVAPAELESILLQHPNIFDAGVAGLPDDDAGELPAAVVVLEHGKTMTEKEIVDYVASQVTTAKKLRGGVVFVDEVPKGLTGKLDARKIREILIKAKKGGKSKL
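test system = cell-free luciferase reagent | medium = PBS as buffer for the ATP substrate | dosing = test compounds dosed from 2 mM stocks in 100% DMSO | incubation = 10 min at ambient temperature | detection = luminescence measurement of luciferase light output | benchmarks = low control with PBS replacing ATP, high control enzyme plus ATP without compound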
FLuc inhib CS – inhibits firefly luciferase, flagging false hits in luciferase inhibition screens | ATPLite firefly luciferase biochemical luminescence, 10 min | inhibition, % at 10 µM | actives 1.5% (n = 200,000) | AID 1006;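 active = inhibition above about 50% when tested at 10 µM, limit read from the data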
APP 5'UTR act – APP 5'UTR luciferase reporter activation; SH-SY5Y APP 5'UTR luciferase reporter, luminescence; zero percent = DMSO vehicle wells; activation, % at 2 µM; actives 1% (n = 190,000); AID 1276;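 active = activation above a set limit, based on mean plus 3 SD of controls, cut at about 140% in these data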
STAT1 activator – increases IFN-gamma driven STAT1 reporter signal; NIH 3T3 STAT1-luciferase reporter, luminescence; 100% = IFN-gamma alone, no compound; actives 2.6% (n = 200,000); activation (% of control), % at 5.5 µM;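 active = activation above the screen-wide mean activation plus 3 SD, cut at about 130% in these data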;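 note: raw ratio to IFN-gamma control signal so 100% means no change and 0% no light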
* hit, by the source's call; nt = no result shown.

SMILES	sdo1 growth	NF-kB neuron act	FLuc act counter	FLuc inhib CS	APP 5'UTR act	STAT1 activator
Clc1ccc(-n2ncc3c(NCCCn4ccnc4)ncnc32)cc1	-0.1	1.9	1	5	-11	124
Cc1ccc(C(=O)Nc2cc(Cl)ccc2OC(=O)c2ccc(C)cc2)cc1	-1	4.1*	0.8	20	78	96
CCCOc1ccc(OCCOCCN2CCc3ccccc3C2)cc1	0.16	0.97	1	-2	-3	98
CCCCOC(=O)Nc1ccc(C)c(Cl)c1	-0.35	2.9	0.9	9	114	143*
CC(C(=O)OCc1nnc(-c2ccccc2)o1)N1C(=O)C2CCCCC2C1=O (stereo unspecified)	nt	1.4	1	2	3	111
CC(C)C12CN3CC(C(C)C)(CN(C1)C3c1ccccc1)C2O (stereo unspecified)	-0.43	1.9	1.1	-8	1	101
Cc1cccc(C)c1OCC(=O)NNC(=O)c1ccoc1C	0.15	1.1	1.1	-6	8	104
COC(=O)[C@H](Cc1ccccc1)NC(=O)NCCC1=CCCCC1	0.62	1.1	1	-4	20	100
Cc1cc(N/N=C/c2ccccc2Cl)nc(NCc2ccccc2)n1	-1.7	0.75	0.4	60*	4	100
O=C(C1CC=CCC1)N1CCN(C(=O)C2CC=CCC2)CC1 (stereo unspecified)	1.2	1	1	0	3	100
COc1cc(CNc2ccc(CNc3ncn[nH]3)cc2)ccc1OCc1ccccc1	0.21	1.3	1	1	7	129*
Cc1ccc(NC(=O)N2CCc3ccccc32)cc1C	nt	9.2*	0.1	86*	160*	93
CC(=O)Nc1ccc2nc(-c3cccs3)[nH]c2c1	1.6	1.9	0.5	52*	69	124
CC(=O)Nc1cccc(Oc2ccc(-c3noc(C)n3)cc2)c1	-1	2.6	0.8	21	89	138*
C=COC(=O)CSc1nc(-c2cccs2)ccc1C#N	-0.3	1.9	1	-3	90	136*
O=C(CCN1C(=O)C2C3CC(C(Br)C3Br)C2C1=O)OCC(=O)c1ccccc1 (stereo unspecified)	0.18	1.2	1	1	-4	99
COc1ccc(C(=O)Nc2cc3c(cc2Cl)OCCCO3)cc1	2	4.3*	0.6	39	134	137*
Cc1ccccc1OCCCn1c(=O)sc2ccccc21	-0.39	2.2	0.8	17	70	131*
O=C(CSc1ccccc1)N1CCc2ccccc21	-1.6	3	0.8	21	78	132*
C/C(=N\OC(=O)NC1CCCCC1)c1sc(-c2ccccc2)nc1C	-1.2	1.9	1.1	-6	38	110
COc1ccc(-c2nn(-c3ccccc3)cc2CO)cc1OC	-0.03	0.94	1	4	17	98
CCOC(=O)c1sc(NC(=S)NC(=O)c2ccccc2)nc1C	nt	2	0.6	37	86	126
CCN(CC)c1ccc(/C=N/NC(=O)c2c[nH]c3ccccc23)cc1	0.17	1.2	0.9	13	17	120
O=C(c1ccc2ccccc2c1)N1CCN(c2ccc([N+](=O)[O-])c(N3CCOCC3)c2)CC1	-0.79	0.75	1.1	-8	-11	97
CCOc1ccc(-c2ccc(SC)nn2)cc1	nt	2	0	96*	77	25
SMILES	sdo1 growth	NF-kB neuron act	FLuc act counter	FLuc inhib CS	APP 5'UTR act	STAT1 activator
O=C(Nc1ccc(NC(=S)NC(=O)c2cccs2)cc1)c1ccco1	nt	1	1.1	-6	3	100
O=C(OCC(=O)c1cccs1)c1ccccc1	0.1	5.5*	0.5	50*	54	140*
Cc1cc(=O)n2[nH]c(N)c(N=Nc3ccccc3F)c2n1	2.5	1.4	1	-1	1	105
CCc1ccc2[nH]c(=O)c(CN(Cc3ccccc3)C(=O)Nc3ccccc3OC)cc2c1	-2	0.44	1	-4	-2	100
CCN(C(=O)COC(=O)c1ccc2[nH]c3c(c2c1)CCCC3)C1CCS(=O)(=O)C1 (stereo unspecified)	nt	0.77	1	-3	12	108
CCN(CC)c1ccc(C=Nc2ccccc2C)c(O)c1	-0.25	1.5	0.5	53*	-8	102
COCCCn1cnc2oc3nc4ccccc4nc3c2c1=O	-0.21	2.3	0.9	12	166*	141*
CCCN1C(=O)/C(=C/c2ccc(N3CCCC3)c(C)c2)NC1=S	-1.6	0.59	0.9	9	5	95

High-throughput results (PubChem)
